Test results published in ChEMBL document CHEMBL1145793, “Discovery and structure-activity relationships of novel piperidine inhibitors of farnesyltransferase” (J Med Chem, 2003).

Target: Protein farnesyltransferase (Bos taurus, UniProt P29702+P49355)
Test: Inhibition of bovine brain farnesyltransferase (FTase) farnesylation of viral K-Ras
Procedure, shortened: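 Partially purified bovine brain farnesyltransferase, used as a crude dialysate. Substrates were viral K-Ras protein and [3H]farnesyl pyrophosphate. It was calculated by comparing untreated enzyme activity with activity at known inhibitor concentrations.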

SMILES | IC50
O=C1CC(c2ccc(Br)cc2)[C@H]([N+](=O)[O-])[C@@H](c2ccc(O)cc2)N1Cc1cccnc1 (stereo not given in full) | > 3700 nM
O=C1CC(c2cccc(Br)c2)[C@H]([N+](=O)[O-])[C@@H](c2ccc(O)cc2)N1Cc1ccncc1 (stereo not given in full) | > 3700 nM
Cc1cccc(C2CC(=O)N(Cc3cccnc3)[C@H](c3ccc(O)cc3)[C@H]2[N+](=O)[O-])c1 (stereo not given in full) | 410 nM
Nc1cc([C@@H]2[C@@H]([N+](=O)[O-])C(c3ccccc3Br)CC(=O)N2Cc2cccnc2)ccc1O (stereo not given in full) | 97 nM
COc1ccc([C@@H]2[C@@H]([N+](=O)[O-])C(c3ccccc3Br)CC(=O)N2Cc2cccnc2)cc1 (stereo not given in full) | > 1200 nM
N[C@H]1C(c2cccc(Br)c2)CC(=O)N(Cc2cccnc2)[C@@H]1c1ccc(O)cc1 (stereo not given in full) | > 3700 nM
O=C1CC(c2cccc(Cl)c2)[C@H]([N+](=O)[O-])[C@@H](c2ccc(O)cc2)N1Cc1cccnc1 (stereo not given in full) | 320 nM
O=C1CC(c2ccccc2Br)[C@H]([N+](=O)[O-])[C@@H](c2ccc(O)c(CO)c2)N1Cc1cccnc1 (stereo not given in full) | > 1200 nM
O=C1CC(c2cccc(Br)c2)[C@H](NO)[C@@H](c2ccc(O)cc2)N1Cc1cccnc1 (stereo not given in full) | > 3700 nM
O=[N+]([O-])[C@H]1C(c2ccccc2Br)C=CN(Cc2cccnc2)[C@@H]1c1ccc(O)c(O)c1 (stereo not given in full) | 13 nM
O=C1CC(c2cccc(Br)c2)[C@H]([N+](=O)[O-])[C@@H](c2ccc(O)cc2)N1Cc1ccc[n+]([O-])c1 (stereo not given in full) | > 3700 nM
O=C1CC(c2ccccc2Br)[C@H]([N+](=O)[O-])[C@@H](c2ccc(O)c(O)c2)N1Cc1cccnc1 (mixture of isomers) | 46 nM
O=[N+]([O-])[C@H]1C(c2ccccc2Br)CCN(Cc2cccnc2)[C@@H]1c1ccc(O)cc1 (mixture of isomers) | 8.2 nM
O=C1CC(c2ccccc2Br)[C@H]([N+](=O)[O-])[C@@H](c2ccc(O)cc2)N1Cc1cccnc1 (mixture of isomers) | 140 nM
O=[N+]([O-])[C@H]1C(c2ccccc2Br)CCN(Cc2cccnc2)[C@@H]1c1ccc(O)c(O)c1 (mixture of isomers) | 3.7 nM
O=C1CC(c2ccccc2Br)[C@H]([N+](=O)[O-])[C@@H](c2ccc(O)c(O)c2)N1Cc1cccnc1 (single isomer, unassigned; (+)) | 30 nM
O=[N+]([O-])[C@H]1C(c2ccccc2Br)CCN(Cc2cccnc2)[C@@H]1c1ccc(O)cc1 (single isomer, unassigned; (+)) | 5.8 nM
O=C1CC(c2ccccc2Br)[C@H]([N+](=O)[O-])[C@@H](c2ccc(O)cc2)N1Cc1cccnc1 (single isomer, unassigned; (+)) | 75 nM
O=[N+]([O-])[C@H]1C(c2ccccc2Br)CCN(Cc2cccnc2)[C@@H]1c1ccc(O)c(O)c1 (single isomer, unassigned; (+)) | 1.9 nM
O=C1CC(c2ccccc2Br)[C@H]([N+](=O)[O-])[C@@H](c2ccc(O)c(O)c2)N1Cc1cccnc1 (single isomer, unassigned; (-)) | 1200 nM
O=[N+]([O-])[C@H]1C(c2ccccc2Br)CCN(Cc2cccnc2)[C@@H]1c1ccc(O)cc1 (single isomer, unassigned; (-)) | > 310 nM
O=C1CC(c2ccccc2Br)[C@H]([N+](=O)[O-])[C@@H](c2ccc(O)cc2)N1Cc1cccnc1 (single isomer, unassigned; (-)) | 950 nM
O=C1CC(c2cccc(Br)c2)[C@H]([N+](=O)[O-])[C@@H](c2ccc(O)cc2)N1Cc1cccnc1 (stereo in doubt) | 420 nM
O=C1CC(c2cccc(Br)c2)[C@H]([N+](=O)[O-])[C@@H](c2ccc(O)cc2)N1Cc1cccnc1 (stereo in doubt; 1) | 350 nM
O=[N+]([O-])[C@H]1C(c2ccccc2Br)CCN(Cc2cccnc2)[C@@H]1c1ccc(O)c(O)c1 (stereo in doubt; 8-(-)) | > 310 nM
